# Source: PubChem BioAssay
# A selection: hits, their analogues and other compounds. The true share with any hit is near 6.3%.
# PostGolgi ctrl: yeast control strain growth, post-Golgi counter-screen | inhibition, % at 10 µM | 98,000 tested, 5% active | AID 738 | efflux-deficient yeast background strain, growth absorbance A615, 16 h
# Ecoli WT expand: E. coli BW25113 growth inhibition, expanded screen; OD600 absorbance; growth inhibition, % at 100 µM; 98,000 tested, 0.15% active; AID 710;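 active = growth inhibition above about 50% at one test dose, limit read from the data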;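 note: growth measured after 20 h incubation at 37 °C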
# PostGolgi yeast: growth inhibition of a yeast mutant, post-Golgi transport screen; post-Golgi transport phenotypic cell assay; inhibition, % at 10 µM; 98,000 tested, 0.9% active; AID 739;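 note: yeast cells grown in 1536-well plates; yeast grown about 18 h at 30C before absorbance read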
# Ecoli tolC: blocks growth of E. coli BW25113 tolC mutant. OD615. growth inhibition, % at 10 µM (by protocol). 65,000 tested, 2.2% active;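 active = growth inhibition at or above a cutoff equal to the mean over every tested compound plus 3 SD, cut at about 60% in these data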;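 note: growth measured after 20 h incubation at 37 °C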
#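 test system = E. coli BW25113 ΔtolC::kan bacteria | medium = LB with kanamycin 50 µg/mL | signal = OD at 615 nm | schedule = 37 °C, 20 h exposure | evaluation = % inhibition of E. coli growth | compound dosing = one dose of 10 µM final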
# Numbers without * were called inactive; . = not tested or not shown. Cut-off read from the data, not from the text of the source, unless noted: active = inhibition above about 30%; inactive = the rest.
SMILES,PostGolgi ctrl,Ecoli WT expand,PostGolgi yeast,Ecoli tolC
Cc1ccccc1-c1cc(-c2ccccc2O)n[nH]1,52*,26,0,100*
O=C(CSc1nc(Nc2ccccc2)nc(N2CCOCC2)n1)Nc1ccccc1Cl,19,-9,-3,-22
O=C(O)C1CC=CCC1C(=O)Nc1ccccc1Cl (stereo unspecified),16,-3,-8,-20
Cc1c(C(=O)N2CCC(C)CC2)sc2ncnc(N3CCN(c4ccccc4)CC3)c12,22,-16,-5,.
CCCC(C)C(=O)Nc1nc(C)c(-c2csc(Nc3ccccc3OC)n2)s1 (stereo unspecified),1,-7,-2,.
O=C(c1ccc(=O)n(Cc2ccc(Cl)c(Cl)c2)c1)N1CCOCC1,5,-10,5,.
Cc1cccc(OCCCC(=O)N2CCCc3ccccc32)c1C,27,2,-1,.
COC(=O)c1cn[nH]c1NC(=S)Nc1ccc(Cl)c(Cl)c1,42*,-6,-3,.
CCCCNC(=O)c1ccc2c(c1)N(CC)C(=O)c1ccccc1S2(=O)=O,5,6,9,-2
Cc1c(C(=O)N2CCN(c3ccc(F)cc3)CC2)sc2nc(-c3ccccc3)cn12,-4,2,-5,-8
CC(C)(C)C(=O)Cn1c(=N)n(Cc2ccccc2Cl)c2ccccc21,15,-6,3,.
COc1ccc(NC(=S)Nc2cc(-c3ccccc3)[nH]n2)cc1Cl,30*,4,-8,.
O=C(NCc1ccco1)c1sc(=S)n2c1[nH]c(=O)c1ccccc12,32*,11,-7,100*
CCOC(=O)C1CCCN(C(=O)c2cc(Nc3ccc(OC)cc3)nc3ccccc23)C1 (stereo unspecified),15,0,22,.
COC(=O)c1cc(OC)c(OC)cc1NC(=O)c1c(-c2ccccc2Cl)noc1C,37*,0,22,17
CCOC(=O)c1c(NC(=O)CSc2nnnn2-c2ccc(OC)cc2)sc(C)c1C,1,-4,0,.
CCS(=O)(=O)c1ccc2oc(SCC(=O)NC3CCCC(C)C3C)nc2c1 (stereo unspecified),1,5,-3,.
Cn1cc(NC(=O)c2cc(NC(=O)c3cc(NC=O)cn3C)cn2C)cc1C(=O)NCCC(=N)N,.,.,.,-9
O=C(CSc1ccc(F)cc1)N1CCC(c2nc3ccccc3s2)CC1,20,-4,5,.
CCC(OC(=O)c1cc2sccc2n1C)C(=O)NCc1ccco1 (stereo unspecified),99*,4,103*,0
Cc1cc2ncn(C3CC(=O)N(Cc4ccccc4)C3=O)c2cc1C (stereo unspecified),40*,1,5,14
O=C(CSc1nnc(-c2ccco2)n1Cc1ccccc1)c1ccc(F)cc1,32*,-1,-4,15
Cc1ccccc1N=C1NC(=O)CC(c2ccccc2)S1 (stereo unspecified),13,-6,8,.
COc1cccc(Oc2cn[nH]c2-c2ccc(OC)cc2O)c1,92*,20,94*,97*
Clc1c(CSc2nc3ccccc3o2)nc2ccccn12,7,17,2,41
SMILES,PostGolgi ctrl,Ecoli WT expand,PostGolgi yeast,Ecoli tolC
CCOC(=O)c1c(CN2CCN(Cc3ccccc3)CC2)n(C)c2cc(Br)c(OC)cc12,73*,-12,2,.
CCc1nc2ccccc2n1Cc1ccccc1OC,10,10,3,51
COc1ccc(S(=O)(=O)NCCSCc2cccc(C)c2)cc1Br,37*,-20,0,.
CC(=O)Nc1ccc(S(=O)(=O)N[C@H](C(=O)O)C(C)C)cc1,-2,1,3,-3
O=C(COc1ccccc1F)NC1CCN(Cc2ccccc2)CC1,28,0,54*,.
CC(C)(C)C(=O)Cn1c(=N)n(Cc2ccccc2)c2ccccc21,48*,1,1,100*
COc1cccc(-c2cc(C(=O)N3CCc4ccccc4C3)no2)c1,21,-8,1,90*
COc1cc(C(=O)n2nc(C)cc2C)ccc1O,19,6,6,.
O=C1NC(=O)/C(=C\c2ccccc2Oc2ccc(F)c(F)c2)S1,43*,-22,12,.
Cc1ccc2nc(SCC(=O)c3cc(C)n(C)c3C)[nH]c2c1,33*,-6,1,.
CCCCOn1c(C)c(C(=O)OCC)c2c3nonc3ccc21,.,.,.,66*
CCN(CC)c1ncnc2sc(C(=O)N3CCN(c4ccccc4)CC3)c(C)c12,17,1,9,25
CCN(CC)c1nc2ccccc2nc1C(C#N)C(=O)NCCc1ccccc1 (stereo unspecified),33*,-9,2,-7
O=C(Nc1nccs1)Oc1ccccc1,37*,7,-5,-19
Cc1nn(Cc2ccccc2)c(C)c1C(=O)OCC(=O)c1cc(C)n(C2CC2)c1C,-3,-6,-7,65*
O=C1CC(c2ccco2)CC2=C1C1c3ccccc3C(=O)N1c1ccccc1N2 (stereo unspecified),22,-1,3,89*
CC(C)CCn1c(Br)nc2c1c(=O)n(CC(N)=O)c(=O)n2C,2,1,1,-26
O=C(O)[C@H](CO)Nc1ncnc2sc3c(c12)CCC3,1,5,3,.
Cc1ccc(C2(C)NC(=O)N(CC(=O)Nc3cc(C)on3)C2=O)cc1 (stereo unspecified),31*,6,-1,.
Cc1nn(C(C)C(=O)N2CCc3ccccc32)c(C)c1[N+](=O)[O-] (stereo unspecified),-4,-3,-4,.
CCOc1cc(/C=C2\SC(=S)N(Nc3ccccc3)C2=O)ccc1O,61*,-12,9,.
O=c1cc(N2CCCCC2)c(-c2ccccc2)nn1Cc1ccccc1Cl,44*,-7,-4,.
CC(=O)OCC1=C(C(=O)O)N2C(=O)[C@@H](NC(=O)Cc3cccs3)[C@H]2SC1,.,.,.,100*
CCN(CC)CCCN(Cc1cc2cc3c(cc2[nH]c1=O)OCCO3)C(=O)Nc1ccc(F)cc1,1,2,35*,12
O=C(/C=C/c1ccccc1)NCCSc1ccc(Cl)cc1,7,1,1,.
SMILES,PostGolgi ctrl,Ecoli WT expand,PostGolgi yeast,Ecoli tolC
COCC(C)NC(=O)CSc1nc(-c2ccccc2)c(-c2ccccc2)o1 (stereo unspecified),11,5,0,.
CCc1nc(N2CCCCC2C)c2oc3ccccc3c2n1 (stereo unspecified),24,9,18,100*
CCCNC(=O)c1ccc(SC)cc1OC,18,2,-8,-1
CCN1/C(=C/c2ccc3cccc(C)c3[n+]2CC)Sc2ccccc21,98*,72*,1,.
Cc1cc(S(=O)(=O)Nc2cccnc2)c(C)s1,0,0,3,-11
Cc1nc(N2CCN(Cc3ccccc3)CC2)[nH]c(=O)c1C,.,.,.,-16
Clc1ccc2[nH]cc(-c3nnnn3-c3ccc4ccccc4c3)c2c1,2,-4,-11,.
CCCC1COC(Cn2cncn2)(c2ccc(C)cc2)O1 (stereo unspecified),93*,1,101*,-1
Cc1ccc(C)c(Oc2nnnn2-c2ccccc2)c1,14,8,11,14
